# How the values were obtained:
# Staphylococcus aureus [1] = test: Ratio of moxifloxacin MIC to compound MIC for quinolone-resistant Staphylococcus aureus CCARM 3505 after 24 hrs by two-fold serial dilution method; assay type: functional
# Staphylococcus aureus [2] = test: Antibacterial activity against quinolone-resistant Staphylococcus aureus CCARM 3505 after 24 hrs by two-fold serial dilution method; assay type: functional; conditions: CCARM 3505, 24 h
# Method in brief: (§1)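 Broth microdilution in Mueller-Hinton broth. Bacteria grown to mid-log phase, diluted 1000-fold, and inoculated at 10⁵ CFU/mL. Test compounds in DMSO, final DMSO not above 0.05%, final concentrations 64-0.5 µg/mL. Incubation 24 h at 37 °C, growth read as absorbance at 650 nm. MIC taken as the lowest concentration giving complete growth inhibition. Run three times.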
# Streptococcus mutans = test: Antibacterial activity against Streptococcus mutans 3065 after 24 hrs by two-fold serial dilution method; assay type: functional; conditions: Streptococcus mutans, 3065, 24 h
# Method in brief: (§2)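 Broth microdilution in Mueller-Hinton broth over final concentrations of 64–0.5. Bacteria were grown to mid-log phase and diluted 1000-fold, then inoculated at 10⁵ CFU/mL. Compounds were dissolved in DMSO, with final DMSO at most 0.05%. Plates were incubated 24 h at 37 °C and growth read as absorbance at 650 nm. MIC is the concentration giving complete growth inhibition. Three independent runs.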
# Staphylococcus aureus [3] = test: Ratio of gatifloxacin MIC to compound MIC for quinolone-resistant Staphylococcus aureus CCARM 3505 after 24 hrs by two-fold serial dilution method; assay type: functional
# Staphylococcus aureus [4] = test: Ratio of gatifloxacin MIC to compound MIC for quinolone-resistant Staphylococcus aureus CCARM 3519 after 24 hrs by two-fold serial dilution method; assay type: functional
# Pseudomonas aeruginosa [5] = test: Antibacterial activity against Pseudomonas aeruginosa 2742 after 24 hrs by two-fold serial dilution method; assay type: functional; conditions: Pseudomonas aeruginosa, 2742, 24 h; method in brief: as §2
# Staphylococcus aureus [6] = test: Antibacterial activity against quinolone-resistant Staphylococcus aureus CCARM 3519 after 24 hrs by two-fold serial dilution method; assay type: functional; conditions: CCARM 3519, 24 h; method in brief: as §1
# Escherichia coli [7] = test: Antibacterial activity against Escherichia coli KCTC 1924 after 24 hrs by two-fold serial dilution method; assay type: functional; conditions: KCTC 1924, 24 h; method in brief: as §2
# Escherichia coli [8] = test: Antibacterial activity against Escherichia coli CCARM 1356 after 24 hrs by two-fold serial dilution method; assay type: functional; conditions: CCARM 1356, 24 h; method in brief: as §2
# Mus musculus = test: Antiinflammatory activity in mouse assessed as inhibition of xylene-induced ear edema at 50 mg/kg, ip administered 30 mins before xylene challenge relative to control; assay type: functional
# Method in brief: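 Mice received compound freshly dissolved in DMSO, 50 mg/kg ip at 0.05 mL/20 g body weight; vehicle controls got DMSO alone. After 30 min, 20 µL xylene was applied to the right ear. After a further 30 min, 7 mm plugs were cut from treated and untreated ears and edema taken as their weight difference. Result is % edema reduction versus vehicle controls.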
# Staphylococcus aureus [9] = test: Ratio of moxifloxacin MIC to compound MIC for quinolone-resistant Staphylococcus aureus CCARM 3519 after 24 hrs by two-fold serial dilution method; assay type: functional
# Staphylococcus aureus [10] = test: Antibacterial activity against Staphylococcus aureus 209 after 24 hrs by two-fold serial dilution method; assay type: functional; conditions: Staphylococcus aureus, 209, 24 h; method in brief: as §1
# Staphylococcus aureus [11] = test: Antibacterial activity against methicillin-resistant Staphylococcus aureus CCARM 3506 after 24 hrs by two-fold serial dilution method; assay type: functional; conditions: CCARM 3506, 24 h; method in brief: as §1
# Staphylococcus aureus [12] = test: Antibacterial activity against Staphylococcus aureus 503 after 24 hrs by two-fold serial dilution method; assay type: functional; conditions: Staphylococcus aureus, 503, 24 h; method in brief: as §1
# Pseudomonas aeruginosa [13] = test: Antibacterial activity against Pseudomonas aeruginosa 2004 after 24 hrs by two-fold serial dilution method; assay type: functional; conditions: Pseudomonas aeruginosa, 2004, 24 h; method in brief: as §2
# Staphylococcus aureus [14] = test: Antibacterial activity against methicillin-resistant Staphylococcus aureus CCARM 3167 after 24 hrs by two-fold serial dilution method; assay type: functional; conditions: CCARM 3167, 24 h; method in brief: as §1
# Staphylococcus aureus [15] = test: Antibacterial activity against Staphylococcus aureus RN4220 after 24 hrs by two-fold serial dilution method; assay type: functional; conditions: RN4220, 24 h; method in brief: as §1
# Escherichia coli [16] = test: Ratio of moxifloxacin MIC to compound MIC for Escherichia coli CCARM 1356 after 24 hrs by two-fold serial dilution method; assay type: functional
# Salmonella typhimurium = test: Antibacterial activity against Salmonella typhimurium 2421 after 24 hrs by two-fold serial dilution method; assay type: functional, Salmonella enterica subsp. enterica serovar Typhimurium; conditions: Salmonella enterica, 2421, 24 h; method in brief: as §2
# Candida albicans = test: Antifungal activity against Candida albicans 7535 by two-fold serial dilution method; assay type: functional
# Escherichia coli [17] = test: Ratio of gatifloxacin MIC to compound MIC for Escherichia coli CCARM 1356 after 24 hrs by two-fold serial dilution method; assay type: functional
# Staphylococcus aureus [18] = test: Ratio of oxacillin MIC to compound MIC for methicillin-resistant Staphylococcus aureus CCARM 3506 after 24 hrs by two-fold serial dilution method; assay type: functional
# Staphylococcus aureus [19] = test: Ratio of norfloxacin MIC to compound MIC for methicillin-resistant Staphylococcus aureus CCARM 3506 after 24 hrs by two-fold serial dilution method; assay type: functional
SMILES,Ratio (Staphylococcus aureus [1]),MIC (Staphylococcus aureus [2]) [µg/mL],MIC (Streptococcus mutans) [µg/mL],Ratio (Staphylococcus aureus [3]),Ratio (Staphylococcus aureus [4]),MIC (Pseudomonas aeruginosa [5]) [µg/mL],MIC (Staphylococcus aureus [6]) [µg/mL],MIC (Escherichia coli [7]) [µg/mL],MIC (Escherichia coli [8]) [µg/mL],inhibition in vivo at 50 mg/kg (Mus musculus) [%],Ratio (Staphylococcus aureus [9]),MIC (Staphylococcus aureus [10]) [µg/mL],MIC (Staphylococcus aureus [11]) [µg/mL],MIC (Staphylococcus aureus [12]) [µg/mL],MIC (Pseudomonas aeruginosa [13]) [µg/mL],MIC (Staphylococcus aureus [14]) [µg/mL],MIC (Staphylococcus aureus [15]) [µg/mL],Ratio (Escherichia coli [16]),MIC (Salmonella typhimurium) [µg/mL],MIC (Candida albicans) [µg/mL],further results
N=C(N)N/N=C/c1cn(-c2ccc([N+](=O)[O-])cc2[N+](=O)[O-])nc1-c1ccc(Cl)cc1,2,2,4,4,2,> 64,2,2,8,71.5,2,2,2,2,> 64,2,2,16,4,2,
N=C(N)N/N=C/c1cn(-c2ccc([N+](=O)[O-])cc2[N+](=O)[O-])nc1-c1ccc(Br)cc1,,2,2,4,,> 64,2,2,4,69.6,2,2,1,2,> 64,2,2,,4,1,Ratio (Escherichia coli [17]): 4; Ratio (Staphylococcus aureus [18]): 64
N=C(N)N/N=C/c1cn(-c2ccc([N+](=O)[O-])cc2[N+](=O)[O-])nc1-c1cccc(Br)c1,2,2,4,4,2,> 64,2,2,4,81.7,2,2,1,2,> 64,1,1,,4,1,Ratio (Staphylococcus aureus [19]): 4; Ratio (Escherichia coli [17]): 4; Ratio (Staphylococcus aureus [18]): 64
Cc1ccc(-c2nn(-c3ccc([N+](=O)[O-])cc3[N+](=O)[O-])cc2/C=N/NC(=N)N)cc1,2,2,4,,2,> 64,2,2,4,87.4,2,2,2,2,> 64,2,2,,4,2,
N=C(N)N/N=C/c1cn(-c2ccc([N+](=O)[O-])cc2[N+](=O)[O-])nc1-c1cccc(Cl)c1,2,2,4,4,2,> 64,2,2,4,82.4,2,2,1,2,> 64,2,1,,4,1,Ratio (Staphylococcus aureus [19]): 4; Ratio (Escherichia coli [17]): 4; Ratio (Staphylococcus aureus [18]): 64
COc1ccc(-c2nn(-c3ccc([N+](=O)[O-])cc3[N+](=O)[O-])cc2/C=N/NC(=N)N)cc1,,4,8,,,> 64,4,4,8,86.5,,4,2,4,> 64,4,4,16,8,2,
N=C(N)N/N=C/c1cn(-c2ccc([N+](=O)[O-])cc2[N+](=O)[O-])nc1-c1ccc(Cl)cc1Cl,2,2,4,4,2,> 64,2,2,8,61.9,,2,2,2,> 64,2,2,16,8,2,
Cc1ccc(-c2nn(-c3ccccc3)cc2/C=N/NC(=N)N)cc1,,4,8,,,32,4,2,8,86.5,,4,2,4,16,2,2,16,8,2,
Cc1cccc(-c2nn(-c3ccc([N+](=O)[O-])cc3[N+](=O)[O-])cc2/C=N/NC(=N)N)c1,,2,4,,,> 64,4,2,8,76.9,,2,2,2,> 64,2,2,16,8,2,
COc1cccc(-c2nn(-c3ccc([N+](=O)[O-])cc3[N+](=O)[O-])cc2/C=N/NC(=N)N)c1,,4,8,,,> 64,4,4,8,67.3,,4,2,4,> 64,4,4,16,8,2,
Cc1ccc(-c2nn(-c3ccc([N+](=O)[O-])cc3[N+](=O)[O-])cc2/C=N/NC(=N)N)c(C)c1,,2,4,,,> 64,4,2,8,79.6,,4,2,4,> 64,2,2,16,8,2,
